# Measured values pooled from the literature.
# Each line is one published result; the experiments were not run side by side.
# Medium: plasma
# Route: oral
Compound,test system,conditions,Cmax
COCCOc1cnc2ccn([C@H](C)c3nnc4c(F)cc(-c5cnn(C)c5)cn34)c(=O)c2c1,human,"300 mg, multiple doses, once daily, patients",4140 ng/mL
COc1cc(C(=O)NC2CCN(C)CC2)c(F)cc1Nc1ncc(C(F)(F)F)c(Oc2cccc3c2C(=O)N(C)C3)n1,human,"25 mg, multiple doses, once daily, steady state, patients",405 nM
CCc1nc2c(C)cc(N3CCN(CC(=O)N4CC(O)C4)CC3)cn2c1N(C)c1nc(-c2ccc(F)cc2)c(C#N)s1,human,"150 mg, single dose, fed, healthy volunteers",1400 ng/mL
CC(C)n1cc(C#N)c2cc(-n3cc(C(=O)O)cn3)ccc21,human,"200 mg, single dose, fed",5400 ng/mL
CO[C@H]1CC[C@H](N2C(=O)CNc3ncc(-c4ccc(C(C)(C)O)nc4)nc32)CC1,human,"15 mg, patients",97.4 ng/mL
CCn1c(=O)c(-c2cc(NC(=O)Nc3ccccc3)c(F)cc2Br)cc2cnc(NC)cc21,human,"150 mg, single dose, patients",502 ng/mL
CC(C)(O)c1ccccc1-c1ccc2[nH]c(/C=C/c3ccc(C(F)(F)F)cc3)nc2c1,male human,"2 mg, single dose, fasted, healthy volunteers",7.66 ng/mL
Cn1cc(-c2ccc(S(=O)(=O)[C@@H]3C[C@@H](C(=O)NC4(C#N)CC4)N(C(=O)C4(C(F)(F)F)CC4)C3)c(C(F)(F)F)c2)cn1,human,"100 mg, single dose, fasted, healthy volunteers",516 ng/mL
COc1ccc([C@@H]2CN(C(=O)[C@@H](O)CO)C[C@@]2(C)[C@@H](C)O)cc1OC1CN(c2ccc(C)cn2)C1,human,"1.5 mg, single dose, healthy volunteers",76.5 ng/mL
